# Measured values reported in ChEMBL document CHEMBL3826892, “Second-Generation Phenylthiazole Antibiotics with Enhanced Pharmacokinetic Properties” (J Med Chem, 2016).
# Tests used:
# Staphylococcus aureus [1] = assay: Antimicrobial activity against methicillin-resistant Staphylococcus aureus RCMB 2658 clinical isolate after 20 hrs by broth microdilution method; format: functional; conditions: RCMB 2658, 20 h
# How it was run: (§1)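 CLSI broth microdilution in cation-adjusted Mueller Hinton broth. Compounds were serially diluted in triplicate and plates held at 37 °C for 20 h. MIC was taken by eye as the lowest concentration with no visible growth, and the average of the triplicate determinations is reported.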
# [2] = Apparent permeability across apical to basolateral side in human Caco2 cells at pH 6.5 after 2 hrs by LC/MS/MS analysis; format: ADME, cell-based; conditions: Caco-2, pH 6.5
# How it was run: (§2)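 Caco-2 cells were grown and differentiated for 3 weeks, fed every 2 days. Compound was added to the apical or basolateral side and measured on the opposite side after 2 h by LC/MS/MS. Apical buffer was pH 6.5 transport buffer (glucose, 10 mM HEPES, HBSS) with 100 μM Lucifer yellow; basolateral buffer was pH 7.4. Lucifer yellow fluorescence checked monolayer integrity. Papp = (dQ/dt)/C₀A; efflux ratio = Papp(B→A)/Papp(A→B).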
# [3] = Aqueous solubility of the compound in PBS after 2 hrs by turbidity assay; format: physicochemical
# How it was run: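 Serial dilutions were made […] and diluted 100-fold into PBS. After 2 h, turbidity was read at 540 nm with pre-addition background subtracted. Turbidity was taken as absorbance > blank mean + 3 SD. Solubility limit is the highest concentration with no turbidity.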
# [4] = Efflux ratio of apparent permeability from basolateral to apical side over apical to basolateral side in human Caco2 cells after 2 hrs by LC/MS/MS analysis; format: ADME, cell-based; conditions: Caco-2; how it was run: as §2
# [5] = Apparent permeability across basolateral to apical side in human Caco2 cells at pH 7.4 after 2 hrs by LC/MS/MS analysis; conditions: Caco-2, pH 7.4
# Staphylococcus aureus [6] = assay: Bactericidal activity against methicillin-resistant Staphylococcus aureus USA200 NRS383 clinical isolate after 20 hrs by broth microdilution method; format: functional; conditions: USA200 NRS383, 20 h
# Staphylococcus aureus [7] = assay: Antimicrobial activity against methicillin-resistant Staphylococcus aureus NRS119 clinical isolate after 20 hrs by broth microdilution method; format: functional; conditions: NRS119, 20 h; how it was run: as §1
# [8] = Mean residence time in Sprague-Dawley rat plasma at 50 mg/kg administered via oral gavage measured 24 hrs post dose by LC/MS/MS analysis; format: ADME, organism-based
# How it was run: (§3)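 Male naive Sprague-Dawley rats (n = 3) received a single 50 mg/kg oral gavage dose in 5% ethanol, 45% PEG 400, 50% water. Blood was collected into EDTA-K2 tubes over 24 h post dose. Plasma was protein-precipitated with acetonitrile and parent was quantified by LC/MS/MS to derive PK parameters.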
# [9] = AUClast in Sprague-Dawley rat plasma at 50 mg/kg administered via oral gavage measured 24 hrs post dose by LC/MS/MS analysis; format: ADME, organism-based; parameters: dose 50 mg/kg, time 0 - last, route oral; how it was run: as §3
# Staphylococcus aureus [10] = assay: Antimicrobial activity against methicillin-resistant Staphylococcus aureus USA400 NRS123 clinical isolate after 20 hrs by broth microdilution method; format: functional; conditions: USA400 NRS123, 20 h; how it was run: as §1
# Staphylococcus aureus [11] = assay: Bactericidal activity against methicillin-resistant Staphylococcus aureus USA300 assessed as time required to reduce bacterial inoculum to zero colony forming units at 3 times MIC by time kill assay; format: functional
# How it was run: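 Samples taken at 2, 4, 6, 8, 10, 12 and 24 h were serially diluted in PBS and plated on trypticase soy agar. Viable CFU/mL were counted after at least 16 h at 37 °C.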
# Staphylococcus aureus [12] = assay: Antimicrobial activity against vancomycin-resistant Staphylococcus aureus 10 clinical isolate after 20 hrs by broth microdilution method; format: functional; conditions: isolate 10, 20 h; how it was run: as §1
# Staphylococcus aureus [13] = assay: Bactericidal activity against methicillin-sensitive Staphylococcus aureus NRS72 clinical isolate after 20 hrs by broth microdilution method; format: functional; conditions: NRS72, 20 h
# [14] = Total AUC in Sprague-Dawley rat plasma at 50 mg/kg administered via oral gavage measured 24 hrs post dose by LC/MS/MS analysis; format: ADME, organism-based; parameters: dose 50 mg/kg, route oral, time AUCmax; how it was run: as §3
# Staphylococcus aureus [15] = assay: Antimicrobial activity against methicillin-sensitive Staphylococcus aureus NRS72 clinical isolate after 20 hrs by broth microdilution method; format: functional; conditions: NRS72, 20 h; how it was run: as §1
# [16] = Ratio of non toxic dose for cytotoxicity against human HaCaT cells to MIC for methicillin-resistant Staphylococcus aureus RCMB 2658 clinical isolate; format: toxicity, cell-based
# How it was run: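 HaCaT keratinocytes in DMEM with 10% FBS at 37 °C, 5% CO2, exposed for 2 h to 8–256 μg/mL, then MTS read-out. Viability is given as a percentage of the DMSO control, in triplicate. The highest non-toxic concentration is divided by the MRSA MIC.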
# Staphylococcus aureus [17] = assay: Antimicrobial activity against methicillin-resistant Staphylococcus aureus USA200 NRS383 clinical isolate after 20 hrs by broth microdilution method; format: functional; conditions: USA200 NRS383, 20 h; how it was run: as §1
# [18] = Tmax in Sprague-Dawley rat plasma at 50 mg/kg administered via oral gavage measured 24 hrs post dose by LC/MS/MS analysis; format: ADME, organism-based; how it was run: as §3
# Staphylococcus aureus [19] = assay: Bactericidal activity against methicillin-resistant Staphylococcus aureus NRS119 clinical isolate after 20 hrs by broth microdilution method; format: functional; conditions: NRS119, 20 h
# Rattus norvegicus [20] = assay: Elimination rate constant in Sprague-Dawley rat plasma at 50 mg/kg administered via oral gavage by LC/MS/MS analysis; format: ADME, organism-based; conditions: in vivo; how it was run: as §3
# Staphylococcus aureus [21] = assay: Antimicrobial activity against methicillin-resistant Staphylococcus aureus USA100 NRS382 clinical isolate after 20 hrs by broth microdilution method; format: functional; conditions: USA100 NRS382, 20 h; how it was run: as §1
# Staphylococcus aureus [22] = assay: Antimicrobial activity against methicillin-resistant Staphylococcus aureus USA300 NRS384 clinical isolate after 20 hrs by broth microdilution method; format: functional; conditions: USA300 NRS384, 20 h; how it was run: as §1
# Staphylococcus aureus [23] = assay: Bactericidal activity against methicillin-resistant Staphylococcus aureus USA300 NRS384 clinical isolate after 20 hrs by broth microdilution method; format: functional; conditions: USA300 NRS384, 20 h
# HaCaT = assay: Cytotoxicity against human HaCaT cells assessed as cell viability up to 64 ug/ml after 2 hrs by MTS assay; format: cell-based
# How it was run: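 HaCaT keratinocytes were grown in DMEM with 10% FBS at 37 °C, 5% CO₂. They were exposed in triplicate to 8–256 μg/mL for 2 h, then MTS was added. Background-corrected absorbance was expressed as % viability relative to a DMSO vehicle control.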
# Staphylococcus aureus [24] = assay: Bactericidal activity against vancomycin-resistant Staphylococcus aureus 10 clinical isolate after 20 hrs by broth microdilution method; format: functional; conditions: isolate 10, 20 h
# Rattus norvegicus [25] = assay: Half life in Sprague-Dawley rat plasma at 50 mg/kg administered via oral gavage measured 24 hrs post dose by LC/MS/MS analysis; format: ADME, organism-based; conditions: in vivo; how it was run: as §3
# Enterococcus faecium [26] = assay: Antimicrobial activity against vancomycin-resistant Enterococcus faecium ATCC 700221 after 20 hrs by broth microdilution method; format: functional; conditions: ATCC 700221, 20 h; how it was run: as §1
# Staphylococcus aureus [27] = assay: Bactericidal activity against methicillin-resistant Staphylococcus aureus USA100 NRS382 clinical isolate after 20 hrs by broth microdilution method; format: functional; conditions: USA100 NRS382, 20 h
# Enterococcus faecium [28] = assay: Bactericidal activity against vancomycin-resistant Enterococcus faecium ATCC 700221 after 20 hrs by broth microdilution method; format: functional; conditions: ATCC 700221, 20 h
# Staphylococcus aureus [29] = assay: Bactericidal activity against methicillin-resistant Staphylococcus aureus USA400 NRS123 clinical isolate after 20 hrs by broth microdilution method; format: functional; conditions: USA400 NRS123, 20 h
# [30] = Cmax in Sprague-Dawley rat plasma at 50 mg/kg administered via oral gavage measured 24 hrs post dose by LC/MS/MS analysis; format: ADME, organism-based; parameters: dose 50 mg/kg, route oral; how it was run: as §3
# Staphylococcus aureus [31] = assay: Potency index, ratio of vancomycin MIC to compound MIC for methicillin-resistant Staphylococcus aureus RCMB 2658 clinical isolate; format: functional
structure (smiles),measurement,setting,value
CCCCc1ccc(-c2nc(C)c(-c3ccnc(NC(=N)N)n3)s2)cc1,MIC,Staphylococcus aureus [1],1.56 µg/mL
CCCCc1ccc(-c2nc(C)c(-c3ccnc(N)n3)s2)cc1,Papp A→B at 2 h,[2],14.9 ×10⁻⁶ cm/s
same,MIC,Staphylococcus aureus [1],3.12 µg/mL
same,solubility kinetic at 2 h,[3],42 µM
same,efflux ratio at 2 h,[4],1.1
same,Papp B→A at 2 h,[5],17 ×10⁻⁶ cm/s
CCCCc1ccc(-c2nc(C)c(-c3ccnc(NN)n3)s2)cc1,Papp A→B at 2 h,[2],1.6 ×10⁻⁶ cm/s
same,MIC,Staphylococcus aureus [1],0.4 µg/mL
same,MBC,Staphylococcus aureus [6],2 µg/mL
same,solubility kinetic at 2 h,[3],55 µM
same,MIC,Staphylococcus aureus [7],2 µg/mL
same,MRT,[8],7.74 h
same,AUC(0-t) at 24 h,[9],83200 ng·h/mL
same,MIC,Staphylococcus aureus [10],2 µg/mL
same,Time,Staphylococcus aureus [11],2 h
same,MIC,Staphylococcus aureus [12],1 µg/mL
same,MBC,Staphylococcus aureus [13],8 µg/mL
same,AUC at 24 h,[14],100000 ng·h/mL
same,MIC,Staphylococcus aureus [15],2 µg/mL
same,selectivity ratio,[16],160
same,efflux ratio at 2 h,[4],1.8
same,MIC,Staphylococcus aureus [17],2 µg/mL
same,Papp B→A at 2 h,[5],2.8 ×10⁻⁶ cm/s
same,Tmax,[18],4.67 h
same,MBC,Staphylococcus aureus [19],2 µg/mL
same,Kel,Rattus norvegicus [20],0.19 h⁻¹
same,MIC,Staphylococcus aureus [21],2 µg/mL
same,MIC,Staphylococcus aureus [22],2 µg/mL
same,MBC,Staphylococcus aureus [23],2 µg/mL
same,Activity,HaCaT,Non-toxic
same,MBC,Staphylococcus aureus [24],2 µg/mL
same,t1/2,Rattus norvegicus [25],8.24 h
same,MIC,Enterococcus faecium [26],2 µg/mL
same,MBC,Staphylococcus aureus [27],4 µg/mL
same,MBC,Enterococcus faecium [28],8 µg/mL
same,MBC,Staphylococcus aureus [29],2 µg/mL
same,Cmax,[30],9330 ng/mL
Cc1nc(-c2ccc(-c3ccco3)cc2)sc1-c1ccnc(N)n1,MIC,Staphylococcus aureus [1],8.7 µg/mL
same,solubility kinetic at 2 h,[3],14 µM
CCCCc1ccc(-c2nc(C)c(-c3ccnc(-c4cccnc4)n3)s2)cc1,MIC,Staphylococcus aureus [1],17.2 µg/mL
Cc1nc(-c2ccc(C3=CCCC3)cc2)sc1-c1ccnc(N)n1,MIC,Staphylococcus aureus [1],3.12 µg/mL
same,solubility kinetic at 2 h,[3],35 µM
CCCCc1ccc(-c2nc(C)c(-c3ccnc(NC#N)n3)s2)cc1,MIC,Staphylococcus aureus [1],18.7 µg/mL
CC(=O)NC[C@H]1CN(c2ccc(N3CCOCC3)c(F)c2)C(=O)O1 [LINEZOLID],MBC,Staphylococcus aureus [6],32 µg/mL
same,MIC,Staphylococcus aureus [7],32 µg/mL
same,MIC,Staphylococcus aureus [10],1 µg/mL
same,MIC,Staphylococcus aureus [12],1 µg/mL
same,MBC,Staphylococcus aureus [13],2 µg/mL
same,MIC,Staphylococcus aureus [15],1 µg/mL
same,MIC,Staphylococcus aureus [17],1 µg/mL
same,MBC,Staphylococcus aureus [19],> 64 µg/mL
same,MIC,Staphylococcus aureus [21],1 µg/mL
same,MIC,Staphylococcus aureus [22],1 µg/mL
same,MBC,Staphylococcus aureus [23],4 µg/mL
same,MBC,Staphylococcus aureus [24],2 µg/mL
same,MIC,Enterococcus faecium [26],1 µg/mL
same,MBC,Staphylococcus aureus [27],8 µg/mL
same,MBC,Enterococcus faecium [28],32 µg/mL
same,MBC,Staphylococcus aureus [29],16 µg/mL
Cc1nc(-c2ccc(C=C3CCCC3)cc2)sc1-c1ccnc(N)n1,MIC,Staphylococcus aureus [1],1.17 µg/mL
CCCCc1ccc(-c2nc(C)c(-c3ccnc(NC(N)=S)n3)s2)cc1,MIC,Staphylococcus aureus [1],> 25 µg/mL
CCCCc1ccc(-c2nc(C)c(-c3ccnc(NC(=N)N(C)C)n3)s2)cc1,MIC,Staphylococcus aureus [1],0.78 µg/mL
same,solubility kinetic at 2 h,[3],53 µM
CCCCc1ccc(-c2nc(C)c(-c3ccn4ncnc4n3)s2)cc1,MIC,Staphylococcus aureus [1],> 25 µg/mL
Cc1nc(-c2ccc(C3=CCCCC3)cc2)sc1-c1ccnc(N)n1,MIC,Staphylococcus aureus [1],0.78 µg/mL
same,solubility kinetic at 2 h,[3],37 µM
same,Ratio,Staphylococcus aureus [31],1
Cc1nc(-c2ccc(/C3=C/CCCCCC3)cc2)sc1-c1ccnc(N)n1,MIC,Staphylococcus aureus [1],5.6 µg/mL
